Measurements reported in ChEMBL document CHEMBL4513216, “Probing the Open Global Health Chemical Diversity Library for Multistage-Active Starting Points for Next-Generation Antimalarials” (ACS Infect Dis, 2020).

Test: Toxicity liver stage against HepG2, at 10uM
Format: cell-based
Parameters: test concentration 10 uM, cell line HepG2-A16-CD81EGFP
Conditions: human, HepG2-A16-CD81EGFP cells; read-out: INHIBITION
Method in brief: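 Uninfected HepG2-A16-CD81EGFP cells, 3 × 10^3 per well, 1536-well, plated on prespotted compound at 10 μM final, parasite-free screening media added to match infected plates; puromycin 10 μM positive, DMSO 0.5% negative; run in parallel with 48 h PbLuc assay at 37 °C, 5% CO2; viability by CellTiter-Glo luminescence, normalized to controls.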

Structure (SMILES) | cytotoxicity at 10 µM [%]
COCCN(C)Cc1cn(C)nc1-c1ccc2c(c1)OCCO2 | -0.65
Cc1nc(C(Cc2ccsc2)NC(=O)CN2CCOCC2)sc1C (configuration not stated) | 2.7
Fc1ccccc1-c1cccc(C2CCCN(C3CCOCC3)C2)n1 (configuration not stated) | 0.22
COCCn1cc(C(=O)NCCS(N)(=O)=O)c2ccccc21 | 7.01
Cn1ccnc1CN1CCc2c(COCC3CC3)nn(C)c2C1 | 8.68
O=C([C@@H]1COC[C@H]2CN(c3ccncn3)C[C@H]21)N1CCCCO1 | -132
CN(Cc1ccc2c(c1)OCO2)C(=O)c1ccc(C2CCCO2)s1 (configuration not stated) | 5.6
CCCS(=O)(=O)NCc1cccnc1OCc1ccccc1 | 13
Cc1ccc(C(C)NCc2c(C(C)C)nn(C)c2N2CCOCC2)o1 (configuration not stated) | -4.79
CC(C)NC1CCCc2nc(-c3ccccc3)ncc21 (configuration not stated) | 16.1
Cc1cc(C)n(C2CN(CC(O)c3ccc(F)cc3)C2)n1 (configuration not stated) | -13
Cn1cccc1CN1CCC2(CC1)CN(c1ccccc1)C(=O)CO2 | -130
c1ccc(-n2cc(CN3CCCCC3Cn3cncn3)nn2)cc1 (configuration not stated) | -14.2
CCCN(C)C(=O)c1cc(S(=O)(=O)NCC)ccc1C | -0.403
O=C(c1sccc1Cl)N1CCC(Cn2cc(CO)nn2)CC1 | -7.12
Cn1cc(C(=O)N2CCCC2CCc2ccccc2)cn1 (configuration not stated) | 9.84
CCCC(=O)Nc1cc2c(cc1OC)NC(=O)CC2c1ccc(CC)o1 (configuration not stated) | 2.01
Cc1ccc(-c2nnc(SCC(=O)O)n2-c2ccccc2)cc1 | -4.9
CC(C)c1nn(C)c(N2CCOCC2)c1CNCc1cscn1 | -3.83
Cc1cc(C)n(-c2cncc(N3CCC(C(=O)N(C)C)CC3)n2)n1 | -16
CN(C)CC(=O)N1CCc2onc(Cn3cccn3)c2C1 | -3.83

Structure (SMILES) | cytotoxicity at 10 µM [%]
CC1(c2ccccc2)CCC(=O)N(CC2(N3CCOCC3)CCCC2)C1 (configuration not stated) | 8.8
Cc1ccc(C(C)N(C)CCS(=O)(=O)CCC(N)=O)cc1 (configuration not stated) | -52.5
CC(Cn1ccnc1)NC(=O)N1CCCN(Cc2cccs2)CC1 (configuration not stated) | -12.4
Cc1occc1C(=O)N1CCC2(CCCN(c3ncc(F)cn3)C2)C1 (configuration not stated) | -102
CCCc1n[nH]c(C2CN(C(=O)Cc3ccc(C)nc3)CCO2)n1 (configuration not stated) | 6.73
NC(=O)CN1CCOCC(Cc2ccccc2)C1 (configuration not stated) | 0.579
COC[C@H]1CC[C@@H]2[C@@H](CCN2Cc2ccccn2)O1 | -72.6
CCS(=O)(=O)N1CCC2(CCN(Cc3cccc(OC)c3)CC2)CC1 | 2.5
CN(C(=O)CC1=CCCCC1)C1CCCN(CCc2ccccc2)C1 (configuration not stated) | 7.23
Cc1nc(N(C)C)ncc1C(=O)NCCc1csc(-c2ccncc2)n1 | 1.39
Cc1nc(CN2CCC3(CCCN(Cc4ccncc4)C3)C2=O)cs1 (configuration not stated) | 1.38
Cc1nc(C)c(C(C)NCc2c(C(C)C)nn(C)c2N(C)C)s1 (configuration not stated) | -8.53
CCN1CCN(C)C(=O)C12CCN(Cc1csc(C)n1)CC2 | 1.53
CN(C)C(=O)CN1CC[C@H]2CN(S(C)(=O)=O)C[C@@H]2C1=O | -13.1
CN(CCOCC1CC1)C(=O)Nc1ccc(C#N)c(Cl)c1 | -11.1
Cc1ccnc(NC(=O)CCc2cnn(C)c2C)c1 | 0.107
Cc1cnc(N2C[C@@H]3CCN(CC(=O)N(C)C)C(=O)[C@H]3C2)nc1 | -19
COc1cc(C(=O)Nc2cn[nH]c2)ccc1C | -7.33
Cc1nc2c(c(NC(C)C)n1)CCN(C(=O)c1ccno1)CC2 | 7.77
CN(C)C(=O)C1CCCN1C(=O)c1ccc(Cn2ccnc2)o1 (configuration not stated) | -0.304
COCCCC1CCCN(C(=O)CCc2cc(O)no2)C1 (configuration not stated) | 8.41

Structure (SMILES) | cytotoxicity at 10 µM [%]
CCC12CN3CC(C)(CN(C1)C3c1[nH]c(=O)[nH]c(=O)c1C)C2=O (configuration not stated) | 6.35
CNC(=O)CCc1cc(C)nc(C2CCN(C(=O)CN(C)C)CC2)c1 | -3.48
O=S(=O)(NC[C@H]1C[C@@H]2CCN1C[C@@H]2CN1CCCC1)c1ccc(Cl)cc1 | -4.38
CC(C)c1noc(CN2CCN(C(=O)c3ccc(F)cc3)CC2)n1 | -9.73
CC(C)C(NC(=O)Cn1ccc(=O)n(C)c1=O)c1ccc(F)cc1 (configuration not stated) | -9.9
CC(C#N)CN(C)C(=O)CCNC(=O)OC(C)(C)C (configuration not stated) | 4.94
CC1(C)CC(n2cc3nc(N4CCOCC4)[nH]cc-3c2=O)CC(C)(C)N1 | -19.9
COCCn1c2c(ccc1=O)CCN(C(=O)CC1CC1)CC2 | 2.24
O=C1N(Cc2cccnc2)CCC12CCCN(c1ncccn1)C2 (configuration not stated) | -10.9
Cc1ccc(N2CCCC(c3[nH]ncc3Cc3ccccc3)C2)nn1 (configuration not stated) | 10.4
Cc1nccn1C1CCCN(C(=O)c2cccc(-n3cccc3)c2)C1 (configuration not stated) | -23
CCN(CC)C(=O)CSc1nc2cc(C)nc-2c(O)n1Cc1ccco1 | 3.49
CCn1nc(CNC(=O)C2CCCN(CC(N)=O)C2)c2ccccc21 (configuration not stated) | -9.65
CC1CN(Cc2cccnc2)CCN1c1ccc2nncn2n1 (configuration not stated) | -11.1
CC(C)c1nc2n(n1)CC(NCC(=O)NCCC1=CCCCC1)CC2 (configuration not stated) | -4.76
Cc1nnc(CN2CCCC(c3cc(C(N)=O)[nH]n3)C2)o1 (configuration not stated) | -7.32
CCN(CC)CCn1ccnc1-c1cccc(O)c1 | -5.13
CCOCC(=O)N1C[C@H]2CC[C@@H](C1)N(Cc1ccccn1)C2=O | 10.9
CCc1noc(CN(C)C(=O)c2ccccc2-c2ncn[nH]2)n1 | 16.7
CC(C(=O)N1CCN(CCOc2ccccc2)CC1)n1cc(Cl)cn1 (configuration not stated) | 10.4
CC(=O)N1CCCC2(CN(Cc3ccncc3)CCO2)C1 (configuration not stated) | 7.22

Structure (SMILES) | cytotoxicity at 10 µM [%]
Cc1nc(C)n(CC2CCCN2Cc2nc(N)c3ccccc3n2)n1 (configuration not stated) | -0.192
CS(=O)(=O)NCC1Cc2ccccc2O1 (configuration not stated) | 2.01
CC(CC(=O)NCCS(N)(=O)=O)C1CCCCC1 (configuration not stated) | -9.52
O=C(Cc1csc(-c2ccccc2Cl)n1)NCc1cccc(C(=O)O)c1 | -3.67
CCn1c(N)nc2cc(C(=O)NCCNc3ncccc3C)cnc21 | -5.98
OC(CNCCc1nnc2ccccn12)c1ccc(F)c(F)c1 (configuration not stated) | 2.52
CN(C)CCCNC(=O)C(c1cccc(F)c1)N(C)C (configuration not stated) | -4.58
CC(=O)c1cccc(-c2nc3c([nH]2)CCNC3)c1F | -50.5
COc1cc(C)c(CNC(C)c2csc(C3CC3)n2)cc1OC (configuration not stated) | -2.21
CN1C(=O)COc2ccc(C(=O)Cn3cnc4ccsc4c3=O)cc21 | 8.69
CC(O)CN1CCC(CN(C)Cc2ccc(C#N)cc2)CC1 (configuration not stated) | 0.788
COCCC1(CNC(=O)Nc2ccc(-n3ccnn3)cc2)CCC1 | -0.677
COc1ccc(C(=O)C2CCCN(Cc3ccon3)C2)c(OC)c1 (configuration not stated) | -4.46
CNC(=O)C(C)(C)N1CCC[C@H]1C(=O)NC(C)(C)C | -2.63
Cc1nn(C)c(C)c1-c1ccnc(N2CCCN(CC(C)C)CC2)n1 | 5.78
COc1cc(C(C)=O)ccc1SCC(=O)Nc1cc(C)n[nH]1 | 9.83
CCN1CCC(CC(=O)N2CCn3cccc3C2c2cccnc2)CC1 (configuration not stated) | -8.87
COc1ccc(Cl)cc1CS(=O)(=O)Cc1nc(C2CC2)no1 | 3.43
Cc1cnn(C2CN(Cc3noc(C4CC4)n3)C2)c1 | 4.34
